According to ChEMBL document CHEMBL1136157, “Synthesis of 3a,4-dihydro-3H-[1]benzopyrano[4,3-c]isoxazoles, displaying combined 5-HT uptake inhibiting and alpha(2)-adrenoceptor antagonistic activities: a novel series of potential antidepressants” (Bioorg Med Chem Lett, 2003):

Columns and labels:
[1] = target: Sodium-dependent serotonin transporter (Rattus norvegicus) (UniProt P31652); experiment: In vivo effective dose required to inhibit p-chloroamphetamine induced excitation in rats upon subcutaneous administration; assay type: functional, organism-based
Chain of Sodium-dependent serotonin transporter (Rattus norvegicus) (P31652 whole entry): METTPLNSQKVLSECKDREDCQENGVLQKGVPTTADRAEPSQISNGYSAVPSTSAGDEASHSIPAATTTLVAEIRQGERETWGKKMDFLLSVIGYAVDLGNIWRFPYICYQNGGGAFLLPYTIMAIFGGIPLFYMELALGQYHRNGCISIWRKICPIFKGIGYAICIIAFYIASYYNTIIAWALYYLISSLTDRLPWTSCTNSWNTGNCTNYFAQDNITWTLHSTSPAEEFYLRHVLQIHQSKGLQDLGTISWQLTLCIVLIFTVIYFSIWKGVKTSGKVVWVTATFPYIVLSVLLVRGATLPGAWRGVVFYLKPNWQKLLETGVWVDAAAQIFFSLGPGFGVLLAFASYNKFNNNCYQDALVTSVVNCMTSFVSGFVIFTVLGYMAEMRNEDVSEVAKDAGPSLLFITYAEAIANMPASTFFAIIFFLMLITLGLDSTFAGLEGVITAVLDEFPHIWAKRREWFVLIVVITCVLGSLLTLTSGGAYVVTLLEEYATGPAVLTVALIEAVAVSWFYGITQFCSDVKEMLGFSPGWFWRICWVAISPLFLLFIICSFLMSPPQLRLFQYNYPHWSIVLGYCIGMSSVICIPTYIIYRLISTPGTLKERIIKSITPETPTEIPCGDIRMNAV
Procedure, shortened: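 Overnight-starved male Wistar rats (200–250 g) given test compound or solvent sc 1 h before p-chloroamphetamine (5 mg/10 mL/kg, sc). Excitation scored over a 15-min interval starting 45 min after pCA. A score <2 was the all-or-nothing criterion for inhibition (1.0% false positives, n>200). ED50 in mg/kg.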

[2] = target: Adrenergic receptor alpha-2 (Rattus norvegicus) (UniProt P22086+P19328+P22909); experiment: In vivo effective dose required to inhibit xylazine-induced loss of righting in rats upon subcutaneous administration; assay type: functional, organism-based
[3] = target: T1, Alpha-2B adrenergic receptor (Homo sapiens, UniProt P18089); experiment: In vitro binding affinity towards human alpha-2B adrenergic receptor using [3H]rauwolscine
T1 sequence (P18089 whole entry): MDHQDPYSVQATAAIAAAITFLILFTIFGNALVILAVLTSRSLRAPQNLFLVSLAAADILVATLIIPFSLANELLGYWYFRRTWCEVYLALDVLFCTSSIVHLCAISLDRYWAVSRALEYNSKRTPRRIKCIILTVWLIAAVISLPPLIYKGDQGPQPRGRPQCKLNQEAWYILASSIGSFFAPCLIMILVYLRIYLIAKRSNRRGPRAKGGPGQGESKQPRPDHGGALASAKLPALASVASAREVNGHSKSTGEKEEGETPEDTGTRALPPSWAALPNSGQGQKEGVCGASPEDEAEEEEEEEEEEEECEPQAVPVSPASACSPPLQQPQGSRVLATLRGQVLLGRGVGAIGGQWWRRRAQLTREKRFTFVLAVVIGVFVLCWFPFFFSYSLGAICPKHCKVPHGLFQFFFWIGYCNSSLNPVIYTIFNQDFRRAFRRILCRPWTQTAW

[4] = target: T2, Alpha-2C adrenergic receptor (Homo sapiens, UniProt P18825); experiment: In vitro binding affinity towards human adrenergic alpha-2C adrenergic receptor using [3H]rauwolscine
T2 sequence (P18825 whole entry): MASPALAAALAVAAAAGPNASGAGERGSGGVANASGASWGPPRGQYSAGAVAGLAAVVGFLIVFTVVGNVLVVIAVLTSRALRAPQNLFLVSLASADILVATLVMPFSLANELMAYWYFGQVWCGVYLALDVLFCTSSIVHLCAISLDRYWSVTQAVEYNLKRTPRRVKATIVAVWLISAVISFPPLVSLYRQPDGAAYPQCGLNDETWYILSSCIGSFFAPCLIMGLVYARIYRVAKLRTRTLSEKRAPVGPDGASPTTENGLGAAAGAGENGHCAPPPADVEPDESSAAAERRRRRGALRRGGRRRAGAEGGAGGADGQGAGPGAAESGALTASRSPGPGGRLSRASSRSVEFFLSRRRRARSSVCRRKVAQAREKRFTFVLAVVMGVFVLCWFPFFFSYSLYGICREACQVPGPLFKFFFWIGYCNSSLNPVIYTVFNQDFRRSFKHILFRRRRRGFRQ

[5] = target: T3, Alpha-2A adrenergic receptor (Homo sapiens, UniProt P08913); experiment: In vitro binding affinity towards human alpha-2A adrenergic receptor using [3H]rauwolscine
T3 sequence (P08913 whole entry): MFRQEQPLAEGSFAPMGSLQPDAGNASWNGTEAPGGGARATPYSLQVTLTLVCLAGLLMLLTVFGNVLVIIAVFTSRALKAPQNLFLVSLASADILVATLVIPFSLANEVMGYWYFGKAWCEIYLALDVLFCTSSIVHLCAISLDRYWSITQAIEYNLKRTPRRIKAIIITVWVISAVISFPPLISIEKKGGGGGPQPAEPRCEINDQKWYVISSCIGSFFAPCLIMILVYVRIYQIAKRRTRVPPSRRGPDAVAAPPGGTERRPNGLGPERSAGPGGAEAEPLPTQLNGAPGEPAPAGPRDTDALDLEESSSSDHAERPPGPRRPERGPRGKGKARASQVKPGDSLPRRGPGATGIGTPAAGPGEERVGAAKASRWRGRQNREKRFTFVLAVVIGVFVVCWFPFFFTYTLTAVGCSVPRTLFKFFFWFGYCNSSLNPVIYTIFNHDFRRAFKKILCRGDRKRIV

Row | Compound | ED50 [1] [mg/kg] | ED50 [2] [mg/kg] | Ki [3] [nM] | Ki [4] [nM] | Ki [5] [nM]
1 | COc1cc2c(cc1OC)C1=NO[C@@H](CN3CCN(C/C=C/c4ccccc4)CC3)[C@@H]1CO2 (stereo in doubt; (-)5) [listing 1 of 2 here] | 2.5 | 5 | – | – | –
2 | COc1cc2c(cc1OC)C1=NO[C@@H](CN3CCN(C/C=C(\C)c4ccccc4)CC3)[C@@H]1CO2 (stereo in doubt; (-)15g) [listing 1 of 2 here] | > 10 | > 10 | – | – | –
3 | COc1cc2c(cc1OC)C1=NOC(CN3CCN(C/C=C/c4ccccc4)CC3)C1CO2 (centres undefined) | 0.76 | 2.5 | 42 | – | –
4 | C(=C\c1ccccc1)/CN1CCN(CC2ON=C3c4ccccc4OCC32)CC1 (centres undefined) | 5 | 2 | 2 | 1.7 | –
5 | COc1cc2c(cc1OC)C1=NOC(CN3CCN(Cc4ccc5ccccc5c4)CC3)C1CO2 (centres undefined) | 0.79 | 5 | 49 | 3.1 | –
6 | COc1ccc2c(c1)C1=NOC(CN3CCN(C/C=C/c4ccccc4)CC3)C1CO2 (centres undefined) | 5 | 2.5 | 12 | 2.3 | 0.8
7 | COc1cc2c(cc1OC)C1=NOC(CN3CCN(Cc4cc5ccccc5s4)CC3)C1CO2 (centres undefined) | 2.5 | > 10 | > 1000 | 89 | 98
8 | COc1cc2c(cc1OC)C1=NO[C@@H](CN3CCN(C/C=C/c4ccccc4)CC3)[C@@H]1CO2 (stereo in doubt; (+)5) [listing 1 of 2 here] | – | – | 14 | – | –
9 | COc1cc2c(cc1OC)C1=NO[C@@H](CN3CCN(C/C=C(\C)c4ccccc4)CC3)[C@@H]1CO2 (stereo in doubt; (+)15g) [listing 1 of 2 here] | – | – | 14 | 0.2 | –
10 | COc1cc2c(cc1OC)C1=NOC(CN3CCN(CCCc4ccccc4)CC3)C1CO2 (centres undefined) | 5 | 2.5 | 42 | 1.9 | 26
11 | COc1cc2c(cc1OC)C1=NO[C@@H](CN3CCN(C/C(C)=C/c4ccccc4)CC3)[C@@H]1CO2 (stereo in doubt; (+)15f) [listing 1 of 2 here] | – | 3.1 | – | – | –
12 | COc1cc2c(cc1OC)C1=NO[C@@H](CN3CCN(Cc4ccc5ccccc5c4)CC3)[C@@H]1CO2 (stereo in doubt; (+)15h) [listing 1 of 2 here] | – | – | 14 | 0.8 | –
13 | COc1cc2c(cc1OC)C1=NO[C@@H](CN3CCN(Cc4ccc5ccccc5c4)CC3)[C@@H]1CO2 (stereo in doubt; (+)15h) [listing 2 of 2 here] | 0.08 | 6.1 | – | – | –
14 | COc1cc2c(cc1OC)C1=NO[C@@H](CN3CCN(Cc4ccc5ccccc5c4)CC3)[C@@H]1CO2 (stereo in doubt; (-)15h) [listing 1 of 2 here] | 1.5 | 10 | – | – | –
15 | COc1ccc2c(c1)OCC1C2=NOC1CN1CCN(C/C=C/c2ccccc2)CC1 (centres undefined) | 1.4 | 2 | 16 | 1.9 | –
16 | COc1cc2c(cc1OC)C1=NO[C@@H](CN3CCN(Cc4ccc5ccccc5c4)CC3)[C@@H]1CO2 (stereo in doubt; (-)15h) [listing 2 of 2 here] | – | – | 95 | 9.5 | –
17 | COc1cc2c(cc1OC)C1=NO[C@@H](CN3CCN(C/C(C)=C/c4ccccc4)CC3)[C@@H]1CO2 (stereo in doubt; (+)15f) [listing 2 of 2 here] | – | – | 3 | 0.1 | –
18 | COc1cccc2c1CCC[C@H]2CN(C)CCc1ccc2ccoc2c1 | 10 | > 10 | 11 | 2.1 | –

Row | Compound | ED50 [1] [mg/kg] | ED50 [2] [mg/kg] | Ki [3] [nM] | Ki [4] [nM] | Ki [5] [nM]
19 | COc1cc2c(cc1OC)C1=NO[C@@H](CN3CCN(C/C(C)=C/c4ccccc4)CC3)[C@@H]1CO2 (stereo in doubt; (-)15f) [listing 1 of 2 here] | – | – | 15 | 1.4 | –
20 | Fc1ccc2c(c1)CC(CC1CN=CN1)C2 (centres undefined) | 2 | 2.7 | 23 | 19 | –
21 | COc1cc2c(cc1OC)C1=NOC(CN3CCN(Cc4cnc5ccccc5c4)CC3)C1CO2 (centres undefined) | 5 | 5 | > 1000 | 30 | 34
22 | COc1cc2c(cc1OC)C1=NO[C@@H](CN3CCN(C/C=C/c4ccccc4)CC3)[C@@H]1CO2 (stereo in doubt; (-)5) [listing 2 of 2 here] | – | – | 42 | – | –
23 | COc1cc2c(cc1OC)C1=NOC(CN3CCN(C/C=C(\C)c4ccccc4)CC3)C1CO2 (centres undefined) | 0.2 | 2.5 | 31 | 0.6 | –
24 | COc1cc2c(cc1OC)C1=NOC(CN3CCN(Cc4ccccc4)CC3)C1CO2 (centres undefined) | 8 | > 10 | 995 | 89 | 186
25 | COc1cc2c(cc1OC)C1=NO[C@@H](CN3CCN(C/C=C\c4ccccc4)CC3)[C@@H]1CO2 | 10 | – | – | – | –
26 | COc1cc2c(cc1OC)C1=NOC(CN3CCN(CCC(=O)c4ccccc4)CC3)C1CO2 (centres undefined) | – | – | – | 5.3 | 12
27 | COc1cc2c(cc1OC)C1=NOC(CN3CCN(Cc4csc5ccccc45)CC3)C1CO2 (centres undefined) | – | – | 370 | 13 | 66
28 | COc1cc2c(cc1OC)C1=NO[C@@H](CN3CCN(C/C=C(\C)c4ccccc4)CC3)[C@@H]1CO2 (stereo in doubt; (+)15g) [listing 2 of 2 here] | 0.5 | 0.32 | – | – | –
29 | COc1cc2c(cc1OC)C1=NOC(CN3CCN(CCc4ccccc4)CC3)C1CO2 (centres undefined) | 10 | > 10 | > 1000 | 89 | 234
30 | COc1cc2c(cc1OC)C1=NOC(CN3CCN(Cc4cccc5ccccc45)CC3)C1CO2 (centres undefined) | 3.2 | > 10 | > 1000 | 89 | 234
31 | COc1cc2c(cc1OC)C1=NO[C@@H](CN3CCN(C/C=C/c4ccccc4)CC3)[C@@H]1CO2 (stereo in doubt; (+)5) [listing 2 of 2 here] | 0.51 | 2.5 | – | – | –
32 | COc1cc2c(cc1OC)C1=NOC(CN3CCN(CC4=Cc5ccccc5C4)CC3)C1CO2 (centres undefined) | 0.32 | 10 | 315 | 4.7 | 22
33 | COc1cc2c(cc1OC)C1=NOC(CN3CCN(C/C(C)=C/c4ccccc4)CC3)C1CO2 (centres undefined) | – | 1 | 7.5 | 0.2 | –
34 | COc1cc2c(cc1OC)C1=NO[C@@H](CN3CCN(C/C=C(\C)c4ccccc4)CC3)[C@@H]1CO2 (stereo in doubt; (-)15g) [listing 2 of 2 here] | – | – | 405 | 10 | –
35 | COc1cc2c(cc1OC)C1=NO[C@@H](CN3CCN(C/C(C)=C/c4ccccc4)CC3)[C@@H]1CO2 (stereo in doubt; (-)15f) [listing 2 of 2 here] | – | > 10 | – | – | –
36 | COc1cc2c(cc1OC)C1=NOC(CN3CCN(Cc4ccc5ncccc5c4)CC3)C1CO2 (centres undefined) | 0.63 | 5 | 721 | 36 | 117
